Assay outcomes: PubChem, several laboratories
NR3A LBD binder: modulates the human NR3A ligand-binding domain; hit rate 2.5% among 340,000; NR3A LBD differential scanning fluorimetry, Tm shift; 0% = protein alone, 100% = glycine-bound protein; Tm shift relative to glycine control, % at 25 µM; AID 1259313;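 active = melting temperature shift of at least 10% of the positive control shift, at one fixed dose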
FAS-TE inh: inhibitors of human fatty acid synthase thioesterase domain; P49327; recombinant FAS-TE, OMFH fluorogenic substrate, fluorescence endpoint; inhibition, % at 15 µM; hit rate 0.67% among 360,000; AID 602261;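 active = compounds whose normalised, plate-corrected inhibition of enzyme fluorescence in the single-dose primary screen is 50% or more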
SENP1 FRET inh: blocks the human SENP1 SUMO protease catalytic domain; Q9P0U3; recombinant SENP1 catalytic domain, CyPet-SUMO1-YPet FRET cleavage; inhibition, % at 10 µM; hit rate 0.21% among 360,000; AID 624204;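 active = inhibition at least 30% at 10 µM, raw YFP signal under a set limit, fluorescence ratio 0.5 to 1.5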
Target sequence (Q9P0U3 419-644 limits assumed): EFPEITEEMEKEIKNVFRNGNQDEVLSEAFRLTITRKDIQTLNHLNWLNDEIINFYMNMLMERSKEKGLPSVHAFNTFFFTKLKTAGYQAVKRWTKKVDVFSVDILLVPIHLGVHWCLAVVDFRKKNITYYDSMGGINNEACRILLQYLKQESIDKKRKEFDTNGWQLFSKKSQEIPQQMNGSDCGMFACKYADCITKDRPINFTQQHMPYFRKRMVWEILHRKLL
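Test system: hSENP1 catalytic domain, recombinant; Amount: 20 pM final SENP1 enzyme; Medium: Tris pH 8 buffer plus EDTA, NaCl, BME, BSA, NP40, catalase; Schedule: 50 min enzyme reaction, room temperature, light-protected; Technique: FRET fluorescence in CFP and YFP emission channels; Controls: no-enzyme wells low, DMSO-plus-enzyme wells high control.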
Cardio protect: myocardial damage modulation in H9c2 cells. hit rate 0.63% among 360,000. H9c2 cardiomyocytes, H2O2 injury protection, ATPLite, 2 h. protection from H2O2 cell death, % at 20 µM. AID 588492;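 active = compounds giving at least 50% protection of heart cells from peroxide-induced death in the single-dose screen, raw or plate-pattern-corrected value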
Arr AP2 block: inhibitors of human beta-arrestin and AP2 interaction; hit rate 0.31% among 340,000; inhibition, % at 10 µM; FITC-arrestin peptide / GST-AP2 beads, flow cytometry; AP2 beta2 appendage carries R879A mutation;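 active = inhibition above a set limit, near 3 SD of compounds lacking own fluorescence, cut at about 54% in these data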
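System: GST-AP2 R879A glutathione beads; medium: PBS, Tween 20 0.05%, BSA 0.1%; reagent: fluorescein-tagged arrestin peptide at 50 nM final; schedule: pre-incubation 12 min, peptide binding 1 h, room temperature; detection: flow cytometry, FL1 (488/535 nm); read-out: inhibition as reduced fluorescein signal on beads, percent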
iPSC survival up: enhancers of human iPSC single-cell survival | hiPSC single-cell survival, ATPlite luminescence; 100% = ROCK inhibitor wells, 0% = DMSO | hit rate 0.044% among 360,000 | survival enhancement, % at 20 µM; in the data active = survival enhancement above about 18%;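 also: cells exposed to compounds for 16 hours before the ATP read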
FAS-TE inh conf: confirmation of human fatty acid synthase thioesterase inhibitors; recombinant FAS-TE, OMFH fluorogenic substrate, fluorescence; shares compounds with FAS-TE inh; hit rate 45% among 2,300; inhibition, % at 15 µM; AID 624325;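 active = compounds inhibiting the enzyme by at least 50% at 15 µM in any one of the replicates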
Of the large screens only hits and unclear results are named; the others gave an inactive call (follow-up assays come after a bar, where shown). In the library only some 4% were active in any assay of this set; here they are far more common.

COC(=O)c1ccc(C2c3c(oc4ccc(Cl)cc4c3=O)C(=O)N2CCN2CCOCC2)cc1 (centres undefined)	FAS-TE inh 54 | FAS-TE inh conf 62
O=C1c2ccc(-c3ccc(F)cc3OCc3ccccc3)cc2S(=O)(=O)c2cccc(C(=O)N3CCCC3)c21	FAS-TE inh 62 | FAS-TE inh conf inactive
CNC(=O)C[C@H]1C(=O)N(c2ccc(Br)cc2)C[C@@H]1C	none (no result: NR3A LBD binder, Arr AP2 block)
Cc1ccccc1NC(=O)c1oc(=O)c2ccccc2c1-c1ccccc1	none
CCn1cc(C(=O)NCCC2=CCCCC2)c(=O)c2cc(S(=O)(=O)N(C)C)ccc21	FAS-TE inh 80 | FAS-TE inh conf 82
Cc1ccc(S(=O)(=O)N2[C@@H](c3cccc(Cl)c3)C(C(=O)OC(C)(C)C)=CC[C@H]2c2cccc(Cl)c2)cc1	none (no result: NR3A LBD binder, Arr AP2 block)
O=C(NC1CCS(=O)(=O)C1)Oc1ccccc1 (centres undefined)	none
O=C(CCCc1ccccc1)Nc1cccc([N+](=O)[O-])c1	FAS-TE inh 66 | FAS-TE inh conf 60
CC(=O)Nc1ccc(CN2C(=O)C(C)(C)ON=C2c2ccc(C(F)(F)F)cc2)cc1	none (no result: NR3A LBD binder, Arr AP2 block)
O=C1C2ON(c3ccccc3)C(c3cccnc3)C2C(=O)N1c1ccc(Cl)c(Cl)c1 (centres undefined)	FAS-TE inh 60 | FAS-TE inh conf 60
Cn1cc(/C=N/NC(=O)c2ccccc2O)c2ccccc21	none
CCOC(=O)CCSc1nc2c(c(C(F)(F)F)c1C#N)CCC2	FAS-TE inh 71 | FAS-TE inh conf 65
O=C1C=C(c2cccc(Cl)c2)C[C@@H](c2ccc(Cl)cc2)C1	none
CCn1cc(C(=O)NCc2ccc(C)cc2)c(=O)c2cc(S(=O)(=O)N(C)C)ccc21	FAS-TE inh 56 | FAS-TE inh conf 62
COc1ccccc1CNc1nc(NCc2ccc3occc3c2)c2sccc2n1	none (no result: NR3A LBD binder, Arr AP2 block)
CC(CCc1ccccc1)NC(=O)COC(=O)c1cc(NS(=O)(=O)c2ccc(Cl)c([N+](=O)[O-])c2)ccc1O (centres undefined)	NR3A LBD binder 22, FAS-TE inh 55 | FAS-TE inh conf 62
COc1ccc(-c2nn(-c3ccccc3)cc2/C=N/O)cc1OC	none
CCCCNC(=S)Nc1cc([N+](=O)[O-])ccc1C	FAS-TE inh 51 | FAS-TE inh conf 37
Cc1ccc(Cn2c(SCC(=O)N3CC(=O)Nc4ccccc43)nc3ccccc3c2=O)cc1	FAS-TE inh 53 | FAS-TE inh conf inactive
COc1ccc(CCNC(=O)c2cc([C@@H](NC(=O)OC(C)(C)C)C(C)C)sc2N)cc1OC	none (no result: NR3A LBD binder, FAS-TE inh, Cardio protect, Arr AP2 block, iPSC survival up)
O=C(CCNC(=O)c1ccc([N+](=O)[O-])cc1)Nc1cc(C(F)(F)F)ccc1N1CCOCC1	none (no result: NR3A LBD binder, Arr AP2 block)
COc1ccc(S(=O)(=O)N(C)C)cc1NC(=O)[C@H](Cc1ccccc1)N1C(=O)c2ccccc2C1=O	FAS-TE inh 65 | FAS-TE inh conf inactive
COc1ccc(-c2cc(-c3ccc(O)cc3)nc(N)c2C#N)cc1	FAS-TE inh 57 | FAS-TE inh conf inactive
Cc1ccc([N+](=O)[O-])cc1NC(=O)CCCOc1ccccc1	FAS-TE inh 68 | FAS-TE inh conf 32
CC(C)(C)OC(=O)NCCCCCNC(=O)c1nc[nH]c1C(=O)NCC(=O)OCc1ccccc1	none
O=C(Nc1ccc(Cl)cc1)Nc1ccccc1C(=O)O	none
CCS(=O)(=O)c1ccc(-c2csc(-c3ccccc3Cl)n2)c(Cl)c1Cl	FAS-TE inh 72.3 | FAS-TE inh conf inactive
Cc1cc2c(cc1C)C(c1cccc([N+](=O)[O-])c1)CC(=O)N2 (centres undefined)	FAS-TE inh 60 | FAS-TE inh conf 79
